# Rad51 HR inh: blocks human Rad51 in homologous recombination. Q06609. hRad51 DNA strand exchange, fluorescence dequenching. inhibition, % at 10 µM. hit rate 0.085% among 200,000. AID 1385;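 active means inhibition above 40% at the single screening dose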;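 further: 0% = DMSO control wells and 100% = blanks with heterologous ssDNA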
# Target sequence (Q06609 whole entry, looked up): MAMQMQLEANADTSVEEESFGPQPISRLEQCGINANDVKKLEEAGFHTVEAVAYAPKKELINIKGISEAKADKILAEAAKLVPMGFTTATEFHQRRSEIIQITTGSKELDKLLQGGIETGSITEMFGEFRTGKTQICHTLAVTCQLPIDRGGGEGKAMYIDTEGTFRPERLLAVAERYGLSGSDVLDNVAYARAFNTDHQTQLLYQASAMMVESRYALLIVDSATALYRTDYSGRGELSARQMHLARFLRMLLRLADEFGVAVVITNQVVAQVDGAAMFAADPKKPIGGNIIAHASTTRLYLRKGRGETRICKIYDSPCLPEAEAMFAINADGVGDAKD
#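 Read-out basis: percent inhibition relative to plate controls and blanks / Assay system: human Rad51 nucleoprotein filaments preassembled on unlabelled ssDNA / Timing: filaments 15 min 37 °C, then compound 30 min / Control set: per-plate controls and blanks / Technique: fluorescence dequenching at 485/520 nm / Compound: 10 µM final, single point / Also added: Fluorescein- and BHQ1-tagged 47-mer duplex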
# CHT PAM: allosterically activates the human high affinity choline transporter; CHT-expressing cells, membrane potential dye, choline EC20; active compounds read high; LV-AA mutant CHT in HEK293 cells; B-score at 10 µM; hit rate 0.49% among 310,000; AID 488977;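 active means initial fluorescence not abnormally high and integrated response B-score, plate-corrected, over 3 SD above library mean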
# CHT inh: human CHT choline transport inhibition | Q9GZV3 | CHT-expressing cells, membrane potential dye, choline response; active compounds read low | B-score at 10 µM | hit rate 0.86% among 310,000 | AID 488975;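 active means B-score over 3 SD under the library average, and starting fluorescence ratio not unusually high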;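 further: choline stimulus applied at its EC90 after an EC20 pre-addition; B-score computed on integrated fluorescence ratio after choline addition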
# KCC2 mod: modulators of human KCC2 chloride dependent transport; Q9H2X9; KCC2 cells, thallium flux FluoZin-2 fluorescence; B-score of Tl+ flux slope (higher = more flux/activation; lower = inhibition) at 10 µM; hit rate 2.2% among 190,000;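 active means thallium flux slope and its plate-corrected score both differing from the plate sample mean at a set confidence after two filtering rounds, in either direction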;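 further: slope of fluorescence scaled to starting intensity during 10 to 20 s after thallium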
# CHT inh conf: human CHT inhibition, confirmatory screen | hit rate 70% among 2,400 | AID 493221 | shares compounds with CHT inh | CHT activity remaining % of control (active compounds read low), % at 10 µM | CHT-expressing cells, choline membrane potential dye; LV-to-AA substituted CHT, HEK293 cells;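 active means choline transporter activity left, mean of duplicates at 10 µM, below buffer-only control mean minus 3 SD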;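 further: depolarization triggered by choline at its EC90 following an EC20 pre-addition; 0% = hemicholinium-3 full block and 100% = buffer-only control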
# HEK293 CHT ctr: CHT inhibitor counter-screen hit in parental HEK293 cells | hit rate 4% among 2,400 | membrane potential dye, choline response; active = decrease or increase beyond buffer ±3SD | shares compounds with CHT inh | membrane potential ratio readout (active if shifted either direction beyond buffer ±3SD; no single direction) at 10 µM;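 further: parental cells lack the transporter so any hit is non-specific; ratio is peak minus trough fluorescence over baseline after EC90 choline challenge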
# Numbers without * were called inactive; i = inactive; . = not tested or not shown. Hits are enriched below; roughly 2.6% of the tested compounds scored in any of these assays.
SMILES,Rad51 HR inh,CHT PAM,CHT inh,KCC2 mod,CHT inh conf,HEK293 CHT ctr
CCCn1c(CN2CCN(c3cccc(Cl)c3)CC2)nc2c1c(=O)n(C)c(=O)n2C,-5,i,-11*,-0.34,-13%*,i
CCN(CC(=O)Nc1ccccc1C(F)(F)F)C(=O)CN1C(=O)NC(C)(c2ccccc2)C1=O (stereo unspecified),.,i,i,.,.,.
CC(=O)N1c2ccc(S(=O)(=O)NCc3ccccc3Cl)cc2CC1C (stereo unspecified),.,i,-7*,.,61%*,i
O=C(CCNC(=O)C1CCN(S(=O)(=O)c2ccccc2)CC1)NCc1ccc(Cl)cc1Cl,.,i,i,.,.,.
O=[N+]([O-])c1ccc2nc(-c3ccc(Cl)cc3)[nH]c2c1,-28,i,i,-0.65,.,.
CN(Cc1ccccc1)S(=O)(=O)c1cccc2nsnc12,-19,i,i,-1.1,.,.
O=C(/C=C/c1ccc([N+](=O)[O-])cc1)c1cccs1,1,i,i,-0.1,.,.
CN1CCN(c2ccc(S(=O)(=O)N3CCCCC3)cc2NC(=O)CSCc2ccccc2)CC1,.,i,-6.8*,.,48%*,i
CC(/C=C1\SC(=O)N(CCCC(=O)O)C1=O)=C\c1ccccc1,16,i,-5*,-1.9,64%*,i
Cc1ccc(-c2ccc(CCC(=O)O)n2NC(N)=S)cc1,0,i,i,0.53,.,.
CCOC(=O)c1sc(NC(=O)CCN2CC(C)OC(C)C2)c(C(=O)OCC)c1C (stereo unspecified),.,i,i,0.5,.,.
COc1ccc([N+](=O)[O-])c(S(=O)(=O)c2ccccc2)n1,3,i,-5.3*,-3.9,44%*,i
O=[N+]([O-])c1ccc(CSc2nnc3ccccn23)cc1,7,i,-13*,0.21,8.8%*,i
CCc1cc(-c2nc(N)ncc2-c2csc(C)n2)c(O)cc1OC,38,i,-7.8*,0.43,i,i
COc1ccc(N2C(=O)C(CC(=O)Nc3ccccc3)N(CCc3ccc(OC)c(OC)c3)C2=O)cc1 (stereo unspecified),-13,i,-8.7*,0.31,i,i
Cc1ccc(-c2nn(-c3ccccn3)c(=O)c3ccccc23)cc1,12,i,-5.2*,-1.1,67%*,i
COc1ccc(C2/C(=C(\O)c3ccc4c(c3)OCCO4)C(=O)C(=O)N2CCCN(C)C)cc1 (stereo unspecified),-2,i,i,.,.,.
Cc1ccc(NC(=S)Nc2ccc(F)cc2)cc1C,.,i,-8.8*,.,65%*,i
CC1CN(c2nc3ccccc3nc2C(C#N)C(=O)NC2CCCCC2)CC(C)O1 (stereo unspecified),-12,i,i,.,.,.
O=C(CN1C(=O)c2ccccc2C1=O)Nc1ccc(Cl)cn1,7,i,-5.1*,0.54,i,i
O=C(c1c(O)c2ccccc2oc1=O)C1CCCCC1,-3,i,-7.5*,-0.97,58%*,i
Nc1cnccc1Oc1cccc(C(F)(F)F)c1,.,i,i,.,.,.
Cc1nc(C)n(CC(C)C(=O)N2CCN(S(=O)(=O)c3ccc(Cl)cc3)CC2)n1 (stereo unspecified),.,i,i,.,.,.
O=C(NCc1cccc(C(F)(F)F)c1)c1cc(Cl)ccc1Cl,1,i,-5.8*,-0.042,i,i
COC(=O)Nc1csc2c1NC(=O)CCCC2,-4,i,i,0.049,.,.
SMILES,Rad51 HR inh,CHT PAM,CHT inh,KCC2 mod,CHT inh conf,HEK293 CHT ctr
Cc1ccc(C(=O)NC2CCC(C)CC2)o1 (stereo unspecified),.,i,i,.,.,.
O=C(O/N=C(/c1ccccc1)c1ccncc1)c1ccc(F)cc1,12,i,-9.7*,-3,i,i
Cc1cc(=O)n2[nH]cc(-c3ccccc3)c2n1,.,i,i,.,.,.
COCCn1c(=O)[nH]c2cc(C(=O)Nc3cc(C)cc(C)c3)ccc2c1=O,.,i,i,.,.,.
CSc1nnnn1-c1c(C)cccc1C,17,i,i,-0.007,.,.
CCOC(=O)c1c(NC(=O)CCN2C(=O)c3cccc([N+](=O)[O-])c3C2=O)sc(C(=O)OC(C)C)c1C,17,i,-7.5*,0.31,70%*,i
Cc1cc(-c2ccccc2)n(-c2ccc(C(=O)N3CCN(c4ncccn4)CC3)cc2)n1,7,i,-6.4*,-0.017,71%*,i
CN1CCN(S(=O)(=O)c2cccc(C(=O)NC3CCCc4ccccc43)c2)CC1 (stereo unspecified),.,i,-5.6*,0.011,51%*,i
Cc1ccc(S(=O)(=O)N2CCC(=O)N(CCOCc3ccc(F)cc3)CC2)cc1,4,i,-5.9*,-0.76,54%*,i
C(=N\Nc1nccc(-c2cccnc2)n1)/c1ccccc1,2,i,-12*,0.38,i,i
COCCN(C(=O)CCC(=O)Nc1cc(C)on1)C(C(=O)NC(C)(C)C)c1cccc(OC)c1OC (stereo unspecified),.,i,-5.8*,.,i,i
O=C(Cn1nc(-c2ccccc2)ccc1=O)NCc1ccc(F)cc1,-9,i,-6.3*,-3.2,49%*,i
COc1ccc(C)cc1Nc1cc(C)nc2ncnn12,.,i,i,0.65,.,.
O=C(Nc1ccccc1N1CCOCC1)c1cccc(NS(=O)(=O)c2ccc(F)c(F)c2)c1,11,i,-5.5*,0.18,i,i
Cc1nn2c(-c3ccc(S(=O)(=O)N4CCN(C)CC4)o3)nnc2c2ccccc12,.,i,i,.,.,.
CCOC(=O)N1CCN(C(=O)c2ccc3nc(N4CCC(C)CC4)sc3c2)CC1,3,i,-7.2*,0.0074,69%*,i
Cc1n(Cc2ccccc2)c2ccccc2[n+]1Cc1ccccc1,.,i,i,.,.,.
C#CC1(O)CC(C)N(C)C(C)C1 (stereo unspecified),13,i,i,-1.4,.,.
COc1ccc([N+](=O)[O-])c(S(=O)(=O)c2ccc(Cl)cc2)n1,-2,i,-6.6*,-1.6,48%*,i
O=C(Cn1cnc2c(nnn2-c2ccccc2)c1=O)N1CCCc2ccccc21,-4,i,i,-0.57,.,.
CCOc1ccc([C@@H]2CC=C(C(=O)O)[C@H](c3cccc(Cl)c3)N2S(=O)(=O)c2ccc(C)cc2)cc1,.,i,-6.1*,.,62%*,i
CC(C)c1nnc(NC(=O)CCC(=O)N2CCN(C3c4ccccc4-c4ccccc43)CC2)s1,-5,i,i,-0.42,.,.
CCn1c(SCc2nc(-c3ccc(OC)c(OC)c3)no2)nnc1-c1cccs1,4,i,-8.6*,.,42%*,i
